Structures are written as SMILES.

In ChEMBL document CHEMBL1126111, “Potential antitumor agents. 21. Structure determination and antitumor activity of imidazo[2,1-b]thiazole guanylhydrazones” (1992) one finds T/C data, which are given here for ten compounds.

What all share (format): functional
Holding throughout (details): route intraperitoneal

Assay [1] deals with Mus musculus. Put plainly: Antitumor activity in mice bearing Ehrlich ascites tumor cells at 100 mg/kg ip. The gist of the method: (§1)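 Female Swiss mice (average weight 21 ± 1 g), groups of eight, implanted with 10^6 Ehrlich ascites tumor cells from donor mice; single ip dose in DMSO given 24 h later, starting at 100 mg/kg, repeated at lower doses in new groups if active. Deaths followed for 60 days; % T/C = mean survival time treated vs vehicle controls (10 mice).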

Assay [2] relates to Mus musculus. Put plainly: Antitumor activity in mice bearing Ehrlich ascites tumor cells at 50 mg/kg ip. The essentials:
as §1

In assay [3] the test system is Mus musculus. Put plainly: Antitumor activity in mice bearing Ehrlich ascites tumor cells at 25 mg/kg ip. The gist of the method:
as §1

Assay [4] relates to Mus musculus. Put plainly: Antitumor activity in mice bearing Ehrlich ascites tumor cells at 12.5 mg/kg ip. The gist of the method:
as §1

Turning to `Cc1nc2sccn2c1/C=N/N=C(N)N.Cl`, the T/C (commonly the ratio of treated to control) with Mus musculus [1] worked out at 100%.

Consider `Cl.N=C(N)N/N=C/c1c(-c2ccccc2)nc2n1CCS2`, for which the T/C with Mus musculus [2] was 100%.

In turn, `Cc1nc2n(c1/C=N/N=C(N)N)CCS2.Cl` displayed a T/C in the assay with Mus musculus [2] of 100%.

In the assay with Mus musculus [3], `Cc1ccc(-c2nc3sccn3c2/C=N/N=C(N)N)cc1.Cl` came in with a T/C of 110%.

On to `Cl.N=C(N)N/N=C/c1c(Cl)nc2n1CCS2`, for which the T/C in the assay on Mus musculus [1] was found to be 180%.

In the assay on Mus musculus [4], `Cl.N=C(N)N/N=C/c1c(-c2ccc(Cl)cc2)nc2sccn12` showed a T/C of 190%.

Compound `Cl.N=C(N)N/N=C/c1c(-c2ccccc2)nc2sccn12` displayed a T/C in the assay on Mus musculus [2] of 120%.

As to `Cl.N=C(N)N/N=C/c1c(Cl)nc2sccn12`, the T/C with Mus musculus [2] came out at 200%.

Turning to `Cc1ccc(-c2nc3n(c2/C=N/N=C(N)N)CCS3)cc1.Cl`, the T/C with Mus musculus [2] is 100%.

Take `O=c1[nH]cc(F)c(=O)[nH]1` [FLUOROURACIL]: the T/C with Mus musculus [1] came out at 180%.
